The values below come from ChEMBL document CHEMBL1138043, “Exploration of orally available calpain inhibitors 2: peptidyl hemiacetal derivatives” (J Med Chem, 2006).

Data set [1] is described as follows: Metabolic stability in human hepatic S9 fraction after 0.5 hrs. The class given is ADME. The note with it: liver S9 fraction, read-out: Stability. The essentials:
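Compound at 5 µM final (added in acetonitrile) was incubated with human hepatic S9 in 50 mM potassium phosphate pH 7.4. An NADPH-generating system was present (3 mM MgCl2, 1 mM NADP+, 5 mM glucose-6-phosphate, 1 U/mL G6PDH). Incubation ran 30 min at 37 °C and was quenched with acetonitrile. Residual parent was measured by LC-UV or LC-MS/MS, n = 1.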

Data set [2] concerns the target T1, Calpain-2 catalytic subunit (Sus scrofa, UniProt P43367).
T1 sequence (P43367 whole entry): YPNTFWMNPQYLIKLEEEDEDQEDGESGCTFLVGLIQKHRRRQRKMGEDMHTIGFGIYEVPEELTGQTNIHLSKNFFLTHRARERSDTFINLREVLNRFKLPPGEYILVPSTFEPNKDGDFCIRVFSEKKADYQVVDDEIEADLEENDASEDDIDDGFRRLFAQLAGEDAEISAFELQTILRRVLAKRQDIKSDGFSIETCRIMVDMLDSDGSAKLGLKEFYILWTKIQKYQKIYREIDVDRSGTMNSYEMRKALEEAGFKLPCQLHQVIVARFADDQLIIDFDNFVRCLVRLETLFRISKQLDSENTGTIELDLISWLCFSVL
The data set is described as follows: Inhibition of porcein kidney m calpain. In short, it runs like this: (§1)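 Casein substrate at 0.5 mg/mL in 50 mM Tris-HCl pH 7.4 with 20 mM dithiothreitol and 1.0 nmol enzyme. Inhibitors were added in DMSO. Reaction was started with 20 mM CaCl2; blank wells received 1 mM EDTA instead. Incubation ran 60 min at 30 °C. Percent inhibition came from OD differences. IC50 is the mean of two independent determinations.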

The target of data set [3] is T2, Calpain-1 catalytic subunit (Homo sapiens, UniProt P07384).
T2 sequence (P07384 whole entry): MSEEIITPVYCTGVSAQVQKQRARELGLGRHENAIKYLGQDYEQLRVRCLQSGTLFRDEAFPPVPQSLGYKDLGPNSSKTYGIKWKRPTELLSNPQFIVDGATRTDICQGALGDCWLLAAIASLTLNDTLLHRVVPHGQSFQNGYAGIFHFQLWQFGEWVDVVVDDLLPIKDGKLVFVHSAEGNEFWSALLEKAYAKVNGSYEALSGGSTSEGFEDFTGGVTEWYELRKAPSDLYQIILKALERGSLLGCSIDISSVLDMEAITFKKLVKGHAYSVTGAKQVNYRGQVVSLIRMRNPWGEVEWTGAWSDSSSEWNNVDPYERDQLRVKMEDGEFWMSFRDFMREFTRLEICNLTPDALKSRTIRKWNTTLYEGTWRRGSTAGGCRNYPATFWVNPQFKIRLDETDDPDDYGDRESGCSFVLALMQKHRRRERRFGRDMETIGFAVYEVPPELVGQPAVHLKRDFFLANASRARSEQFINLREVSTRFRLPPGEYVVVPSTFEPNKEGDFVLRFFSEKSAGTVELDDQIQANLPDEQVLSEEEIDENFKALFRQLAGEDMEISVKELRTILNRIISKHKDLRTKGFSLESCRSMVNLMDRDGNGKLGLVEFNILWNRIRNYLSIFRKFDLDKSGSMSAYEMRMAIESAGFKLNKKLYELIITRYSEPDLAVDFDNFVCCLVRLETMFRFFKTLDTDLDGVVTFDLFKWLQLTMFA
The experiment in a line: Inhibition of human erythrocyte mu calpain. In short, it runs like this: as §1

Data set [4] in a line: Aqueous solubility at pH 7 at 25 degreeC. The class given is physicochemical.
Data set [5] can be described thus: Tmax in Sprague-Dawley rat at 10 mg/kg, po. Type of data set: ADME, organism-based. Set-up: dose 10 mg/kg, route oral. To be noted: in vivo. The essentials:
(§2)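 Male Sprague-Dawley rats (200-250 g), single dose. Oral dosing as a suspension in 0.5% carboxymethyl cellulose; iv dosing at 10 mg/mL in 60% poly(ethylene glycol)/40% water. Plasma was taken from abdominal aorta blood under isoflurane at 0.1 (iv only), 0.25, 0.5, 1, 2, 4 and 8 h, with n = 4 or 5 per time point. Samples underwent solid-phase extraction and LC-MS/MS (MRM). Values are mean ± SD.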

The nature of data set [6]: Clearance in Sprague-Dawley rat at 3 mg/kg, iv. The class given is ADME, organism-based. On the set-up: dose 3 mg/kg, route intravenous. The note with it: in vivo. The essentials:
as §2

The subject of data set [7] is Rattus norvegicus. The data set is described as follows: Neuroprotective activity in Sprague-Dawley rat ischemia-reperfusion model measured as cell density in retinal ganglion cell layer at 100 mg/kg, po relative to control. Type of data set: functional. In short, it runs like this: (§3)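 Male Sprague-Dawley rats (150-250 g) received oral doses as a suspension in 0.5% CMC, 15 min before ischemia and again after reperfusion. Controls received vehicle. HE-stained nuclei in the ganglion cell layer 1-2 mm from the optic disk were counted over a 250 µm width at three sites. Comparison by Student t-test.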

The nature of data set [8]: Cmax in Sprague-Dawley rat at 10 mg/kg, po. To be noted: in vivo. Set-up: dose 10 mg/kg, route oral. Type of data set: ADME, organism-based. The essentials: as §2
A short description of data set [9]: Volume of distribution in Sprague-Dawley rat at 3 mg/kg, iv. The class given is ADME, organism-based. On the set-up: dose 3 mg/kg, route intravenous. To be noted: in vivo, read-out: Vdss. In short, it runs like this: as §2
The nature of data set [10]: AUC (0-infinity) in Sprague-Dawley rat at 10 mg/kg, po. To be noted: plasma. Set-up: time infinity, dose 10 mg/kg, route oral. Type of data set: ADME, organism-based. The essentials:
as §2

Data set [11] can be described thus: Terminal half life in Sprague-Dawley rat at 3 mg/kg, iv. Set-up: dose 3 mg/kg, route intravenous. The note with it: in vivo. The class given is ADME, organism-based. The essentials: as §2
Data set [12] relates to Rattus norvegicus. The experiment in a line: Neuroprotective activity in Sprague-Dawley rat ischemia-reperfusion model measured as cell density in retinal ganglion cell layer at 30 mg/kg, po relative to control. On the set-up: dose 30 mg/kg. Type of data set: functional, organism-based. In short, it runs like this:
as §3

A short description of data set [13]: AUC (0-infinity) in Sprague-Dawley rat at 3 mg/kg, iv. The class given is ADME, organism-based. Set-up: time infinity, dose 3 mg/kg, route intravenous. To be noted: plasma. The essentials: as §2
Data set [14] can be described thus: Oral bioavailability in Sprague-Dawley rat. The class given is ADME, organism-based. To be noted: in vivo. The essentials: as §2
Data set [15] deals with Rattus norvegicus. The data set is described as follows: Neuroprotective activity in Sprague-Dawley rat ischemia-reperfusion model measured as cell density in retinal ganglion cell layer at 500 mg/kg, po. Set-up: dose 500 mg/kg. Type of data set: functional, organism-based. The essentials: as §3
Data set [16] is described as follows: Lipophilicity, log D of the compound. The note with it: octanol/water. Type of data set: physicochemical.
Data set [17] is described as follows: Cmax in Sprague-Dawley rat at 500 mg/kg, po. The class given is ADME, organism-based. Set-up: dose 500 mg/kg, route oral. To be noted: in vivo. In short, it runs like this: as §2
The nature of data set [18]: AUC (0-infinity) in Sprague-Dawley rat at 500 mg/kg, po. Type of data set: ADME, organism-based. Set-up: time infinity, dose 500 mg/kg, route oral. The note with it: plasma. The essentials:
as §2

A short description of data set [19]: Tmax in Sprague-Dawley rat at 500 mg/kg, po. The note with it: in vivo. The class given is ADME, organism-based. On the set-up: dose 500 mg/kg, route oral. In short, it runs like this: as §2
Data set [20] can be described thus: Apparent permeability from apical to basolateral side of the Caco-2 cell. To be noted: human. Type of data set: ADME, cell-based. For orientation: Caco-2 monolayers are a common model of the intestinal barrier.

Values after ≈ are worked out from the molar mass of the structure shown. Active and inactive are the calls of the source.

Regarding `CC(C)C[C@@H](/C=N/NC(=O)CN(C)C)NC(=O)[C@@H](NS(=O)(=O)c1ccc(F)cc1)C(C)C`, the remaining at 0.5 h in [1] stood at 64%.

One may read the IC50 as the point on the concentration scale where inhibition reaches its midpoint. The solubility is how much of the substance goes into solution per volume. Low values mean little dissolved substance, high ones much dissolved substance. As for `CC(C)[C@H](NS(=O)(=O)c1ccc(F)cc1)C(=O)N[C@H]1CCOC1O` (stereo partly specified), the half-maximal inhibitory concentration (IC50) was 2600 nM in data set [2] and 880 nM in data set [3]. Further, in data set [1], the remaining at 0.5 h turned out to be 79%. Moreover, the concentration in solution in [4] (solubility) was 1500 µg/mL (≈ 4160 µM).

As a reminder, the Tmax is the time from dosing to the highest level. As usually defined, the clearance is a measure of how efficiently the substance is removed, as volume per time. A low value points to a low capacity for elimination. The Cmax is the peak of the concentration-time curve. As usually defined, the AUC(0-inf) is the area under the concentration-time curve extrapolated to infinity. Read a low AUC(0-inf) as less exposure. Broadly, the half-life is the time needed for the level to fall by half in the phase considered. High values mean slow loss, low ones fast loss. A word on the bioavailability: it is the share of a dose that reaches the circulation, judged against a reference dose that is usually intravenous. The low end stands for poor availability, the high end for good availability. In the case of `CC(C)C[C@H](NC(=S)Nc1ccccc1)C(=O)N[C@H]1CCOC1O` (stereo partly specified), the values for the IC50 in [2] and in data set [3] were 190 nM and 86 nM, respectively. Moreover, the Tmax in data set [5] amounted to 15 min. The compound further had a clearance in data set [6] of 55 mL/min/kg. The compound further returned an Activity with Rattus norvegicus [7] of 6.38. The Cmax in data set [8] is 5.6 µM. In [9], the Vd was determined as 2.3 L/kg. Also, the remaining at 0.5 h in [1] turned out to be 100%. The results for the AUC(0-inf) in [10] and in data set [13] were 5.7 µM·h and 2.6 µM·h, respectively. Moreover, the half-life in data set [11] is 114 min. The outcome in the data set on Rattus norvegicus [12] was inactive. The same compound returned a bioavailability in [14] of 66%.

Consider `CCCCNC(=O)C(=O)[C@H](CC(C)C)NC(=O)[C@@H](NS(=O)(=O)c1ccc(F)cc1)C(C)C`, for which the remaining at 0.5 h in data set [1] stood at 25%. This compound also displayed a solubility in data set [4] of 5.3 µg/mL (≈ 11.2 µM).

Consider `CC(C)C[C@@H](C#N)NC(=O)[C@@H](NS(=O)(=O)c1ccc(F)cc1)C(C)C`, for which the IC50 in data set [2] and in data set [3] was > 100000 nM each time.

For orientation: logD means lipophilicity at a set pH, counting ionised and neutral species. The low end stands for lower lipophilicity, the high end for higher lipophilicity. A word on the Papp A→B: it is how fast a substance crosses the layer from the apical side. As for `CC(C)C[C@@H](C=O)NC(=O)[C@@H](NS(=O)(=O)c1ccc(F)cc1)C(C)C`, in data set [2], the IC50 was found to be 49 nM. In addition, the outcome in the data set with Rattus norvegicus [15] was Active. The same compound came in with a logD in [16] of 1.7. Moreover, the clearance in data set [6] was 89 mL/min/kg. The peak level in data set [17] (Cmax) was 9.4 µM. Besides, the AUC(0-inf) amounted to 45 µM·h in data set [18] and 1.5 µM·h in [13]. Besides, the Vd in data set [9] was determined as 6.1 L/kg. Also, in data set [1], the remaining at 0.5 h is 3%. In data set [11], this compound gave a half-life of 42 min. Besides, the Tmax in data set [19] is 60 min. Moreover, the Papp A→B in data set [20] was found to be 2.6 ×10⁻⁶ cm/s. Besides, the solubility in [4] came to 100 µg/mL (≈ 268 µM). The compound also yielded a bioavailability in [14] of 18%.
